Values after ≈ are worked out from the molar mass of the structure shown. Active and inactive are the calls of the source. The calls are words filed in the database; no cut-off is given here.
What was measured:
Streptococcus pneumoniae [1] = test: Antibacterial activity against Streptococcus pneumoniae isolate OC5462 assessed as log reduction in bacterial growth at 4 times MIC measured at 6 hrs by time-kill assay; assay type: functional
In short: (§1)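 Drug was diluted from 50× stocks made in water or acidified water. Samples were taken at 6 and 24 h and serially diluted onto TSA-5% sheep blood plates. Plates were incubated 20–24 h at 37°C in 5% CO2 before counting CFU. Log10 titer change is given relative to the starting inoculum.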

[2] = Dissociation constant, pKa of the compound; assay type: physicochemical
Staphylococcus aureus [3] = test: Antibacterial activity against methicillin-resistant Staphylococcus aureus isolate OC17042 harboring gyrA S84L/G106D, parC S80F and parE D732N mutant gene by broth microdilution method; assay type: functional
In short: (§2)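 CLSI M07-A7 broth microdilution MIC. Medium was cation-adjusted Mueller-Hinton broth. For S. pneumoniae it was Mueller-Hinton supplemented with 5% lysed horse blood. CLSI quality-control strains were included as appropriate.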

Streptococcus pneumoniae [4] = test: Antibacterial activity against Streptococcus pneumoniae isolate OC6585 assessed as log reduction in bacterial growth at 2 times MIC measured at 6 hrs by time-kill assay; assay type: functional; in short: as §1
Streptococcus pneumoniae [5] = test: Antibacterial activity against Streptococcus pneumoniae ATCC 49619 by broth microdilution method; assay type: functional
In short: (§3)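 MICs by CLSI M07-A7 broth microdilution in cation-adjusted Mueller-Hinton medium. For S. pneumoniae the medium was supplemented with 5% lysed horse blood. CLSI quality control strains were run alongside as appropriate.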

Streptococcus pneumoniae [6] = test: Antibacterial activity against Streptococcus pneumoniae isolate OC6585 assessed as log reduction in bacterial growth at 4 times MIC measured at 24 hrs by time-kill assay; assay type: functional; in short: as §1
Providencia stuartii = test: Ratio of Ciprofloxacin MIC90 to compound MIC90 for Providencia stuartii; assay type: functional
Enterococcus faecium = test: Antibacterial activity against Enterococcus faecium by broth microdilution method; assay type: functional; in short: as §3
Klebsiella pneumoniae = test: Antibacterial activity against Klebsiella pneumoniae by broth microdilution method; assay type: functional; in short: as §3
Streptococcus agalactiae = test: Antibacterial activity against Streptococcus agalactiae by broth microdilution method; assay type: functional; in short: as §3
Proteus mirabilis = test: Antibacterial activity against Proteus mirabilis by broth microdilution method; assay type: functional; in short: as §3
Streptococcus pneumoniae [7] = test: Ratio of Moxifloxacin MIC90 to compound MIC90 for ciprofloxacin-resistant Streptococcus pneumoniae; assay type: functional
Streptococcus pneumoniae [8] = test: Antibacterial activity against Streptococcus pneumoniae isolate OC6585 assessed as log reduction in bacterial growth at 4 times MIC measured at 6 hrs by time-kill assay; assay type: functional; in short: as §1
Enterococcus faecalis = test: Antibacterial activity against Enterococcus faecalis ATCC 29212 by broth microdilution method; assay type: functional; in short: as §3
Staphylococcus aureus [9] = test: Antibacterial activity against Staphylococcus aureus […] by broth microdilution method; assay type: functional; in short: as §2
Streptococcus pneumoniae [10] = test: Antibacterial activity against Streptococcus pneumoniae isolate OC6608 assessed as log reduction in bacterial growth at 2 times MIC measured at 6 hrs by time-kill assay; assay type: functional; in short: as §1
Streptococcus pneumoniae [11] = test: Antibacterial activity against penicillin-resistant Streptococcus pneumoniae by broth microdilution method; assay type: functional, organism-based
In short: (§4)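 CLSI M07-A7 broth microdilution MIC in cation-adjusted Mueller-Hinton medium. For S. pneumoniae the medium was supplemented with 5% lysed horse blood. CLSI quality-control strains were included as appropriate.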

Streptococcus pneumoniae [12] = test: Antibacterial activity against Streptococcus pneumoniae isolate OC7189 assessed as log reduction in bacterial growth at 4 times MIC measured at 24 hrs by time-kill assay; assay type: functional; in short: as §1
Streptococcus pneumoniae [13] = test: Antibacterial activity against Streptococcus pneumoniae isolate OC7348 assessed as log reduction in bacterial growth at 2 times MIC measured at 24 hrs by time-kill assay; assay type: functional; in short: as §1
Staphylococcus aureus [14] = test: Antibacterial activity against methicillin-resistant Staphylococcus aureus isolate OC8530 harboring gyrA S84L and parC I143V mutant gene by broth microdilution method; assay type: functional; in short: as §4
Staphylococcus aureus [15] = test: Antibacterial activity against methicillin-resistant Staphylococcus aureus isolate OC8525 harboring wild type quinolone resistance-determining region assessed as log reduction in bacterial growth at 2 times MIC measured at 24 hrs by time-kill assay; assay type: functional
In short: (§5)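 Overnight MRSA cultures were diluted into fresh cation-adjusted Mueller-Hinton broth to about 5 × 10^6 CFU/ml. […] Samples were plated serially diluted on trypticase soy agar, and CFU were counted after 20-24 h at 37°C. Value is the log10 decrease at 24 h from the starting inoculum; detection limit 100 CFU.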

Streptococcus pneumoniae [16] = test: Antibacterial activity against Streptococcus pneumoniae isolate OC7376 assessed as log reduction in bacterial growth at 4 times MIC measured at 6 hrs by time-kill assay; assay type: functional; in short: as §1
Enterobacter cloacae = test: Antibacterial activity against Enterobacter cloacae by broth microdilution method; assay type: functional
Streptococcus pneumoniae [17] = test: Antibacterial activity against Streptococcus pneumoniae isolate OC7189 assessed as log reduction in bacterial growth at 2 times MIC measured at 6 hrs by time-kill assay; assay type: functional; in short: as §1
Serratia marcescens = test: Antibacterial activity against Serratia marcescens by broth microdilution method; assay type: functional; in short: as §3
Staphylococcus aureus [18] = test: Antibacterial activity against methicillin-resistant Staphylococcus aureus isolate OC11521 harboring gyrA S84L/S85P, parC E84G mutant gene assessed as log reduction in bacterial growth at 2 times MIC measured at 24 hrs by time-kill assay; assay type: functional; in short: as §5
Streptococcus pneumoniae [19] = test: Ratio of Ciprofloxacin MIC90 to compound MIC90 for ciprofloxacin-resistant Streptococcus pneumoniae; assay type: functional
Haemophilus influenzae = test: Antibacterial activity against Haemophilus influenzae by broth microdilution method; assay type: functional; in short: as §3
Staphylococcus aureus [20] = test: Antibacterial activity against methicillin-resistant Staphylococcus aureus isolate OC17042 harboring gyrA S84L/G106D, parC S80F and parE D732N mutant gene assessed as log reduction in bacterial growth at 2 times MIC measured at 24 hrs by time-kill assay; assay type: functional; in short: as §5
Streptococcus pneumoniae [21] = test: Antibacterial activity against Streptococcus pneumoniae isolate OC7348 assessed as log reduction in bacterial growth at 4 times MIC measured at 6 hrs by time-kill assay; assay type: functional; in short: as §1
Staphylococcus aureus [22] = test: Antibacterial activity against methicillin-resistant Staphylococcus aureus isolate OC4222 harboring gyrA S84L and parC S80F mutant gene assessed as log reduction in bacterial growth at 2 times MIC measured at 24 hrs by time-kill assay; assay type: functional; in short: as §5
Escherichia coli = test: Antibacterial activity against ciprofloxacin-resistant Escherichia coli by broth microdilution method; assay type: functional; in short: as §2
Staphylococcus aureus [23] = test: Antibacterial activity against methicillin-resistant Staphylococcus aureus isolate OC2838 assessed as log reduction in bacterial growth at 4 times MIC measured at 24 hrs by time-kill assay; assay type: functional; in short: as §5
Staphylococcus aureus [24] = test: Antibacterial activity against methicillin-resistant Staphylococcus aureus isolate OC11521 harboring gyrA S84L/S85P, parC E84G mutant gene assessed as log reduction in bacterial growth at 4 times MIC measured at 24 hrs by time-kill assay; assay type: functional; in short: as §5

## COc1c(N2CCC/C(=C(\F)CN)C2)c(F)cc2c(=O)c(C(=O)O)cn(C3CC3)c12 [ACORAFLOXACIN]
Streptococcus pneumoniae [1]
  deltalog10CFU/ml: 3.4
[2]
  pKa: 6.13
Staphylococcus aureus [3]
  MIC: 0.5 µg/mL (≈ 1.19 µM)
Streptococcus pneumoniae [4]
  deltalog10CFU/ml: 3.9
Streptococcus pneumoniae [5]
  MIC50: 0.015 µg/mL (≈ 0.0358 µM)
  MIC90: 0.12 µg/mL (≈ 0.286 µM)
Streptococcus pneumoniae [6]
  deltalog10CFU/ml: 6.6
Providencia stuartii
  Ratio: 16
Enterococcus faecium
  MIC50: 0.5 µg/mL (≈ 1.19 µM)
  MIC90: 4 µg/mL (≈ 9.54 µM)
Klebsiella pneumoniae
  MIC50: 0.12 µg/mL (≈ 0.286 µM)
  MIC90: 0.25 µg/mL (≈ 0.596 µM)
Streptococcus agalactiae
  MIC50: 0.015 µg/mL (≈ 0.0358 µM)
  MIC90: 0.015 µg/mL (≈ 0.0358 µM)
Proteus mirabilis
  MIC50: 0.25 µg/mL (≈ 0.596 µM)
  MIC90: 0.5 µg/mL (≈ 1.19 µM)
Streptococcus pneumoniae [7]
  Ratio: 9
Streptococcus pneumoniae [8]
  deltalog10CFU/ml: 4.3
Enterococcus faecalis
  MIC50: 0.06 µg/mL (≈ 0.143 µM)
  MIC90: 0.5 µg/mL (≈ 1.19 µM)
Staphylococcus aureus [9]
  MIC50: 0.12 µg/mL (≈ 0.286 µM)
  MIC90: 0.25 µg/mL (≈ 0.596 µM)
Streptococcus pneumoniae [10]
  deltalog10CFU/ml: 3.8
Streptococcus pneumoniae [11]
  Activity: Active
Streptococcus pneumoniae [12]
  deltalog10CFU/ml: 7.2
Streptococcus pneumoniae [13]
  deltalog10CFU/ml: 7
Staphylococcus aureus [14]
  MIC: 0.25 µg/mL (≈ 0.596 µM)
Staphylococcus aureus [15]
  deltalog10CFU/ml: 5.1
Streptococcus pneumoniae [16]
  deltalog10CFU/ml: 5.3
Enterobacter cloacae
  MIC50: 0.12 µg/mL (≈ 0.286 µM)
  MIC90: 0.12 µg/mL (≈ 0.286 µM)
Streptococcus pneumoniae [17]
  deltalog10CFU/ml: 4
Serratia marcescens
  MIC50: 0.5 µg/mL (≈ 1.19 µM)
  MIC90: 1 µg/mL (≈ 2.38 µM)
Staphylococcus aureus [18]
  deltalog10CFU/ml: 2.3
Streptococcus pneumoniae [19]
  Ratio: 9
Haemophilus influenzae
  MIC: 0.008 µg/mL (≈ 0.0191 µM)
  MIC50: 0.008 µg/mL (≈ 0.0191 µM)
  MIC90: 0.015 µg/mL (≈ 0.0358 µM)
Staphylococcus aureus [20]
  deltalog10CFU/ml: 3.8
Streptococcus pneumoniae [21]
  deltalog10CFU/ml: 3.6
Staphylococcus aureus [22]
  deltalog10CFU/ml: 5.9
Escherichia coli
  MIC50: 4 µg/mL (≈ 9.54 µM)
  MIC90: 16 µg/mL (≈ 38.1 µM)
Staphylococcus aureus [23]
  deltalog10CFU/ml: 4.5
Staphylococcus aureus [24]
  deltalog10CFU/ml: 2.3

Reference: ChEMBL document CHEMBL1255444, “In vitro antibacterial activities of JNJ-Q2, a new broad-spectrum fluoroquinolone” (Antimicrob Agents Chemother, 2010)
